Measured values from different studies.
Each line is one published result; the experiments were not run side by side.
Read-out: parasite growth

N=C(N)c1ccc(OCCCCCOc2ccc(C(=N)N)cc2)cc1 gave an IC50 of 3.4 µM (Leishmania amazonensis; imaging; 48 h, intracellular, amastigote).
The IC50 of CC(C)(C)CC(C)(C)Nc1c(-c2ccc(-c3ccccc3)cc2)nc2ncccn12 is reported as 31.1 µM (Leishmania amazonensis; MTT; 72 h, promastigote).
COc1ccc(Sc2ccccc2)c(OC)c1OC has an IC50 of 14 µM (Leishmania braziliensis; MTT; promastigote).
For C[C@@H]1[C@H](O)[C@@H](C)/C=C/C=C/C=C/C=C/C=C/C=C/C=C/[C@H](O[C@@H]2O[C@H](C)[C@@H](O)[C@H](N)[C@@H]2O)C[C@@H]2O[C@](O)(C[C@@H](O)C[C@@H](O)[C@H](O)CC[C@@H](O)C[C@@H](O)CC(=O)O[C@H]1C)C[C@H](O)[C@H]2C(=O)O, the IC50 was 0.06 mg/L (Leishmania amazonensis; 72 h, promastigote).
With COc1ccc([S+]([O-])c2ccc(OC)c(OC)c2OC)cc1 (stereo not drawn) the IC50 was 15.2 µM (Leishmania braziliensis; MTT; 24 h, promastigote).
With Oc1ccc(/C=C/c2cc(O)cc(O)c2)cc1 the IC50 was 14 µM (Leishmania amazonensis; imaging; 48 h, intracellular, amastigote).
C[C@@H]1[C@H](O)[C@@H](C)/C=C/C=C/C=C/C=C/C=C/C=C/C=C/[C@H](O[C@@H]2O[C@H](C)[C@@H](O)[C@H](N)[C@@H]2O)C[C@@H]2O[C@](O)(C[C@@H](O)C[C@@H](O)[C@H](O)CC[C@@H](O)C[C@@H](O)CC(=O)O[C@H]1C)C[C@H](O)[C@H]2C(=O)O has an IC50 of 22 µM (Leishmania braziliensis; MTT; 24 h, promastigote).
C=C1CC[C@@H]2[C@](C)(CCC[C@]2(C)C(=O)O)[C@H]1CC/C(C)=C/C(=O)O has an IC50 of 28 mg/L (Leishmania amazonensis; 72 h, promastigote).
The IC50 of CCCCCCCCc1nc2ncccn2c1NC(C)(C)CC(C)(C)C is reported as 40.6 µM (Leishmania amazonensis; MTT; 72 h, promastigote).
With COc1ccc(Sc2ccc(OC)c(OC)c2OC)cc1 the IC50 was 28 µM (Leishmania braziliensis; MTT; 24 h, promastigote).
CC(C)(C)CC(C)(C)Nc1c(-c2cccnc2)nc2ncccn12 gave an IC50 of greater than 100 µM (Leishmania amazonensis; MTT; 72 h, promastigote).
For C=C1CC[C@@H]2C(C)(C)CCC[C@@]2(C)[C@@H]1CC/C(C)=C/C(=O)OC, the IC50 was 6 mg/L (Leishmania amazonensis; 72 h, promastigote).
